# Source: ChEMBL document CHEMBL1156242, “Synthesis of a novel series of diphenolic chromone derivatives as inhibitors of NO production in LPS-activated RAW264.7 macrophages” (Bioorg Med Chem, 2010)
# Tests used:
# RAW264.7 [1] = experiment: Antiinflammatory activity in LPS-stimulated mouse RAW264.7 cells assessed as inhibition of nitric oxide production after 24 hrs by Griess reagent; type: functional, cell-based; details: RAW264.7, 24 h
# RAW264.7 [2] = experiment: Cytotoxicity against LPS-stimulated mouse RAW264.7 cells after 24 hrs by MTT assay; type: cell-based; details: RAW264.7, 24 h
# In short: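 RAW264.7 in 96-well plates left untreated or exposed to compounds at various concentrations for 24 h. MTT (5 mg/mL) added 4 h before end. Lysis buffer (10% SDS, 50% DMF, pH 7.2) applied 6 h, absorbance read at 570 nm.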
SMILES,IC50 (RAW264.7 [1]) [µM],IC50 (RAW264.7 [2]) [µM]
O=C(Oc1coc2cc(O)cc(O)c2c1=O)c1ccccc1,86.6,> 100
COc1ccc(C(=O)Oc2coc3cc(O)cc(O)c3c2=O)cc1,47.2,> 100
CCCCC(=O)Oc1coc2cc(O)cc(O)c2c1=O,60.4,> 100
CCCCCCCCC(=O)Oc1coc2cc(O)cc(O)c2c1=O,62.2,> 100
O=c1cc(-c2ccc(O)c(O)c2)oc2cc(O)cc(O)c12 [LUTEOLIN],10.4,
O=c1c(CO)coc2cc(O)cc(O)c12,> 100,> 100

# The next lines start with results.
IC50 (RAW264.7 [1]) [µM],SMILES,IC50 (RAW264.7 [2]) [µM]
17,Cc1ccccc1C(=O)Oc1coc2cc(O)cc(O)c2c1=O,> 100
7.7,O=c1cc(-c2ccc(O)cc2)oc2cc(O)cc(O)c12 [APIGENIN],
53.7,CS(=O)(=O)Oc1coc2cc(O)cc(O)c2c1=O,> 100
7.8,CCn1cc(-c2ccc(O)cc2)c(=O)c2c(O)cc(O)cc21 [AZAISOFLAVONE],
26,O=c1c(-c2ccc(O)cc2)coc2cc(O)cc(O)c12 [GENISTEIN],
19.2,Cc1ccc(S(=O)(=O)Oc2coc3cc(O)cc(O)c3c2=O)cc1,> 100
> 100,O=c1c(O)coc2cc(O)cc(O)c12,> 100
60,CC(=O)Oc1coc2cc(O)cc(O)c2c1=O,> 100
